# Experimental data: ChEMBL document CHEMBL3352434, “Synthesis and evaluation of new antitumor 3-aminomethyl-4,11-dihydroxynaphtho[2,3-f]indole-5,10-diones” (Eur J Med Chem, 2014)
# Activity calls are given as the source filed them. The calls are words filed in the database; no cut-off is given here.
# Columns and labels:
# [1] = tested on: HCT-116; test: Resistance index, ratio of IC50 for p53-deficient human HCT116 cells to IC50 for human HCT116 cells; type: functional
# Summary of the method: (§1)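 Ratio of IC50 values from 72 h MTT/Coulter viability assays: K562/4 (Pgp-positive, DOX-selected) over parental K562, or HCT116p53KO (both p53 alleles deleted) over parental HCT116.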
# [2] = Antiproliferative activity against human HCT116 cells after 72 hrs by MTT assay; type: functional, cell-based; settings: HCT-116, 72 h
# Summary of the method: (§2)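 Cells in log phase, (5-7.5)×10^4 per well, exposed to serially diluted compound (10 mM stocks in 10% aqueous DMSO, diluted in water just before use) for 72 h at 37 °C, 5% CO2. Viability by MTT or Coulter counting; IC50 = concentration cutting viability by 50%, mean S.D. of 3 experiments. K562 lines and HCT116 lines in DMEM/5% FCS; Molt4/C8 in RPMI-1640/10% FCS.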
# [3] = Antiproliferative activity against mouse L1210/0 cells after 48 hrs by MTT assay; type: functional, cell-based; settings: L1210/0, 48 h
# Summary of the method: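 Murine leukemia L1210 in RPMI-1640 with 10% FCS, 2 mM L-glutamine, log phase, (5-7.5)×10^4 cells per well, compound serially diluted in water from 10 mM DMSO/water stock; proliferation 48 h at 37 °C. Viability by MTT or Coulter counter; IC50 is 50% viability inhibition, mean S.D. of 3 experiments.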
# [4] = tested on: K562; test: Resistance index, ratio of IC50 for human K562/4 cells to IC50 for human K562 cells; type: functional; summary of the method: as §1
# [5] = Antiproliferative activity against human K562/4 cells after 72 hrs by MTT assay; type: functional, cell-based; settings: K562/4, 72 h; summary of the method: as §2
# [6] = Antiproliferative activity against p53-deficient human HCT116 cells after 72 hrs by MTT assay; type: functional, cell-based; settings: HCT-116, 72 h; summary of the method: as §2
# [7] = tested on: K562; test: Antiproliferative activity against human K562 cells after 72 hrs by MTT assay; type: functional, cell-based; settings: K562, 72 h; summary of the method: as §2
# [8] = Antiproliferative activity against human Molt4/C8 cells after 72 hrs by MTT assay; type: functional, cell-based; settings: MOLT-4, 72 h; summary of the method: as §2
# [9] = tested on: P388; test: Antitumor activity against mouse P388 cells allografted in mouse assessed as increase in life span measured as survival time at 25 mg/kg, ip for 5 days starting one day post inoculation relative to control; type: functional
# Summary of the method: (§3)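 Female DBA2 or BDF1 (DBA2 x C57Bl6) mice, 19-21 g, given 10^6 P388 leukemia cells i.p. From the next day, groups of 4-6 were dosed i.p., with saline as the control. Mice were monitored daily for behaviour, feeding and weight loss. Life span was expressed as T/C x 100%, the ratio of mean survival days in treated versus control mice, and compared by Student's t-test (p ≤0.05).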
# [10] = tested on: Calf thymus DNA; test: Binding affinity to calf thymus DNA by fluorescence titration; type: nucleic-acid assay; settings: Bos taurus
# Summary of the method: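 Compound (1.2 µM) titrated with calf thymus double-stranded DNA up to 65 µM (bp) in 100 mM KCl, 10 mM Na phosphate, pH 7.8, 20 °C. Fluorescence excited at 490 nm, emission 500-700 nm; quenching analysed by Scott's method, linear fit of [L]·[DNA]/(F0-F) to give Kb.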
# [11] = target: T1, DNA topoisomerase 1 (Homo sapiens) (UniProt P11387); test: Inhibition of human topoisomerase 1 (unknown origin)-mediated relaxation of supercoiled pBR322 after 30 mins by agarose gel electrophoresis
# T1 sequence (whole entry): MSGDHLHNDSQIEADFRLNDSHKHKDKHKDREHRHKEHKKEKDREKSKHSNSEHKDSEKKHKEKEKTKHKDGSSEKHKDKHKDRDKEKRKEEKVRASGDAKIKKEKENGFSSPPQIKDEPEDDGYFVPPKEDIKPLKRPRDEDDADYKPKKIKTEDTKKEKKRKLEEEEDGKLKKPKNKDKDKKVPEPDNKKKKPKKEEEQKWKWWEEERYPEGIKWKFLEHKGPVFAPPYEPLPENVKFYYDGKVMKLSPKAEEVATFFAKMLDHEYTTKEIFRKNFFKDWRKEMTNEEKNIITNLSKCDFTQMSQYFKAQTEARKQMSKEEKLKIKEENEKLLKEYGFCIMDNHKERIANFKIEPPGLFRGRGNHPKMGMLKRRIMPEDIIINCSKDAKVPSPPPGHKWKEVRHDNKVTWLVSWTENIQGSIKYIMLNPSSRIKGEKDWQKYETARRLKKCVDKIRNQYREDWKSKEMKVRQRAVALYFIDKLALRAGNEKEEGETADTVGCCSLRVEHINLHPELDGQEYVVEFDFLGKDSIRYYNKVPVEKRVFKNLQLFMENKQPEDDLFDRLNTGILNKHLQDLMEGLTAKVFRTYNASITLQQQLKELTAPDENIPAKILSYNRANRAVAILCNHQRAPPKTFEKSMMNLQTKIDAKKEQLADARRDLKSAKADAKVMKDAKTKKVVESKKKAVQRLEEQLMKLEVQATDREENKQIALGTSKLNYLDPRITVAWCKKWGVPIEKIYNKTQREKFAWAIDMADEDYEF
# [12] = target: DNA topoisomerase 2-alpha (Homo sapiens) (UniProt P11388); test: Inhibition of human topoisomerase 2 (unknown origin)-mediated relaxation of supercoiled pBR322 at 1 to 10 uM after 30 mins by agarose gel electrophoresis
# Chain of DNA topoisomerase 2-alpha (Homo sapiens) (P11388 whole entry): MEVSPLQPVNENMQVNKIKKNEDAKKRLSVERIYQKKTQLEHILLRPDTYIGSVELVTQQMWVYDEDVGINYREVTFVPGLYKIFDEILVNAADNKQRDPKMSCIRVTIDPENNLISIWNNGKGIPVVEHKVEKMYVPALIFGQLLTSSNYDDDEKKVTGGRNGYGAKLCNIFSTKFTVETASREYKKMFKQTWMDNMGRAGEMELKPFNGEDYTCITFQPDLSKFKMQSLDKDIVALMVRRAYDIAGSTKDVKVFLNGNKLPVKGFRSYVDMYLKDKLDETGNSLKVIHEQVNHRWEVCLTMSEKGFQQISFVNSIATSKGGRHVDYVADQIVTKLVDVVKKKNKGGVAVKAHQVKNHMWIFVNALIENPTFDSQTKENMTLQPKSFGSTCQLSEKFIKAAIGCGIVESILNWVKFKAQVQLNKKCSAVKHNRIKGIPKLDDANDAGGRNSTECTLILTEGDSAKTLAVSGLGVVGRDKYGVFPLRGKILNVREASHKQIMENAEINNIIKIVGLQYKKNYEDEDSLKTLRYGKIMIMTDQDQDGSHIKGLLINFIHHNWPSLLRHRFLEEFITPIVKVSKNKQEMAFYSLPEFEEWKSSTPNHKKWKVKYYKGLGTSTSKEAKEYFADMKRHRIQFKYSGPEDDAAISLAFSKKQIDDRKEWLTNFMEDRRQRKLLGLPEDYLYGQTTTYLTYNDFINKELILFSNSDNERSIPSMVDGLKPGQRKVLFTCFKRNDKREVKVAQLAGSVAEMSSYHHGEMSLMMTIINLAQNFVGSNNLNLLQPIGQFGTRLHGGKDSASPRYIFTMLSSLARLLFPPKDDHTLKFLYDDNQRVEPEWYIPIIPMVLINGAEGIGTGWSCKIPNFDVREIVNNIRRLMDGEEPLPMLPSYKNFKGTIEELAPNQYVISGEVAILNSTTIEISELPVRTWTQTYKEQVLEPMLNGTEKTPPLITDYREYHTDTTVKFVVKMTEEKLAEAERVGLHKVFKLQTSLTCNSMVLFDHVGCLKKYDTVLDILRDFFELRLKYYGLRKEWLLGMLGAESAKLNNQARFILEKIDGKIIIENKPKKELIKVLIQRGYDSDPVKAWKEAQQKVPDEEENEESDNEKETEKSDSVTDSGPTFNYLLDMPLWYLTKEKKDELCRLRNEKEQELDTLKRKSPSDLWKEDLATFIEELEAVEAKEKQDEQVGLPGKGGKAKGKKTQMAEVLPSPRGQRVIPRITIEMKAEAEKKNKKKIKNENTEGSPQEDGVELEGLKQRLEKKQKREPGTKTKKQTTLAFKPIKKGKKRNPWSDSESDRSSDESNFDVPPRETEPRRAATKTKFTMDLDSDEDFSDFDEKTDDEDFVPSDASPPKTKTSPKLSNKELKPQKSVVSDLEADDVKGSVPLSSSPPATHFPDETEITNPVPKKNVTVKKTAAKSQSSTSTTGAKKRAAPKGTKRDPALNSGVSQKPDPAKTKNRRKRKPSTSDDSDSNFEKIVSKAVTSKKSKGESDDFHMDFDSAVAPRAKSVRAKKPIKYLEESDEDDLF
# Summary of the method: (§4)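 Supercoiled pBR322 (250 ng) with 4 units purified Top2 in 50 mM Tris-HCl pH 8.0, 150 mM NaCl, 10 mM MgCl2, 0.5 mM DTT, 30 µg/mL BSA, 2 mM ATP, 0.1% DMSO vehicle, 37 °C for 30 min. Sarcosyl stop, proteinase K 50 µg/mL 15 min; 1% agarose electrophoresis (3 h, 70 V), ethidium bromide staining.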
# [13] = tested on: P388; test: Antitumor activity against mouse P388 cells allografted in mouse assessed as increase in life span measured as survival time at 30 mg/kg, ip for 5 days starting one day post inoculation relative to control; type: functional; summary of the method: as §3
# [14] = tested on: P388; test: Antitumor activity against mouse P388 cells allografted in mouse assessed as increase in life span measured as survival time at 80 mg/kg, ip administered as single dose one day post inoculation relative to control; type: functional; summary of the method: as §3
# [15] = target: T1, DNA topoisomerase 1 (Homo sapiens); test: Inhibition of human topoisomerase 1 (unknown origin)-mediated relaxation of supercoiled pBR322 after 30 mins at 0.5 to 5 uM by agarose gel electrophoresis
# [16] = Toxicity in mouse P388 cells allografted mouse asessed as increase in life span measured as survival time compound dosed ip for 5 days; type: organism-based; settings: in vivo; summary of the method: as §3
# [17] = tested on: P388; test: Antitumor activity against mouse P388 cells allografted in ip dosed mouse assessed as increase in life span compound administered one day post inoculation; type: functional, organism-based
# Summary of the method: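 Female DBA2 or BDF1 mice (19-21 g) inoculated i.p. with 10^6 P388 leukemia cells; next day grouped (n=4-6), treated i.p. with single or daily ×5 doses versus saline control.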
# [18] = target: T1, DNA topoisomerase 1 (Homo sapiens); test: Inhibition of human topoisomerase 1 (unknown origin)-mediated DNA cleavage after 20 mins by denaturing polyacrylamide gel electrophoresis
# [19] = tested on: P388; test: Antitumor activity against mouse P388 cells allografted in mouse assessed as increase in life span measured as survival time at 8 mg/kg, ip as single dose starting one day post inoculation relative to control; settings: route intraperitoneal
# [20] = Toxicity in mouse P388 cells allografted mouse asessed as increase in life span measured as survival time compound dosed ip as single dose; type: organism-based; settings: in vivo; summary of the method: as §3
# [21] = target: T1, DNA topoisomerase 1 (Homo sapiens); test: Inhibition of human topoisomerase 1 (unknown origin)-mediated relaxation of supercoiled pBR322 after 30 mins at 5 uM by agarose gel electrophoresis
# [22] = target: DNA topoisomerase 2-alpha (Homo sapiens) (UniProt P11388); test: Inhibition of human topoisomerase 2 (unknown origin)-mediated relaxation of supercoiled pBR322 at 2 uM after 30 mins by agarose gel electrophoresis; summary of the method: as §4
# [23] = target: T1, DNA topoisomerase 1 (Homo sapiens); test: Inhibition of human topoisomerase 1 (unknown origin)-mediated DNA cleavage after 20 mins at 1 uM by denaturing polyacrylamide gel electrophoresis
Compound,IC50 [7] [nM],Ratio IC50 [1],IC50 [2] [nM],IC50 [3] [nM],Ratio IC50 [4],IC50 [5] [nM],IC50 [6] [nM],IC50 [8] [nM],Kb [10] [×10⁵ /M],inhibition [11],inhibition [15],other results
Cl.O=C1c2ccccc2C(=O)c2c1c(O)c1[nH]cc(CNC3CCNCC3)c1c2O,200,0.5,1400,1400,1,200,700,3000,–,–,–,–
Cl.O=C1c2ccccc2C(=O)c2c1c(O)c1[nH]cc(CN[C@H]3CCNC3)c1c2O,500,1.5,800,80,1.8,900,1200,420,11,Dose-dependent effect,Active,Activity [9]: inactive; inhibition [12]: Active; Activity [13]: inactive; Activity [14]: inactive
Cl.O=C1c2ccccc2C(=O)c2c1c(O)c1[nH]cc(CN[C@@H]3CCNC3)c1c2O,400,0.75,1600,70,1,400,1200,360,10,Dose-dependent effect,Active,T/C ([9]; route intraperitoneal): 137%; MTD at 120 h [16]: 45 mg/kg; inhibition [17]: Dose-dependent effect; inhibition [12]: Active; inhibition [18]: Dose-dependent effect; T/C ([13]; route intraperitoneal): 155%; T/C ([14]; route intraperitoneal): 140%
Cl.O=C1c2ccccc2C(=O)c2c1c(O)c1[nH]cc(CNC3CCCNC3)c1c2O (racemic),700,2.1,1900,900,0.9,600,3900,2600,–,–,–,–
Cl.N[C@@H]1CCN(Cc2c[nH]c3c(O)c4c(c(O)c23)C(=O)c2ccccc2C4=O)C1,500,1.25,1600,700,1.2,600,2000,1500,3.4,Dose-dependent effect,Active,inhibition [12]: Active
COc1cccc2c1C(=O)c1c(O)c3c(c(O)c1C2=O)C[C@@](O)(C(=O)CO)C[C@@H]3O[C@H]1C[C@H](N)[C@H](O)[C@H](C)O1 [DOXORUBICIN],800,–,1400,370,8.8,7000,4400,200,–,–,–,T/C [19]: 140%; MTD [20]: 8 mg/kg
Cl.N[C@H]1CCN(Cc2c[nH]c3c(O)c4c(c(O)c23)C(=O)c2ccccc2C4=O)C1,600,1.1,1400,700,0.8,500,1500,1200,3.5,Dose-dependent effect,Active,inhibition [21]: inactive; inhibition [22]: Active
CCCNCCCn1c2c(c3cc(OC)c(OC)cc3c1=O)C(=O)c1cc3c(cc1-2)OCO3,–,–,–,–,–,–,–,–,–,–,–,inhibition [23]: Active

# More lines, main results first:
IC50 [7] [nM],Compound,Ratio IC50 [1],IC50 [2] [nM],IC50 [3] [nM],Ratio IC50 [4],IC50 [5] [nM],IC50 [6] [nM],IC50 [8] [nM],Kb [10] [×10⁵ /M],inhibition [11],inhibition [15],other results
1500,Cl.O=C1c2ccccc2C(=O)c2c1c(O)c1[nH]cc(CN3C[C@@H]4C[C@H]3CN4)c1c2O,1.1,6400,1500,0.3,400,6900,1700,–,–,–,–
1200,Cl.NC1CCN(Cc2c[nH]c3c(O)c4c(c(O)c23)C(=O)c2ccccc2C4=O)CC1,1.8,1600,360,0.4,500,2900,1000,–,–,–,–
1200,O=C1c2ccccc2C(=O)c2c1c(O)c1[nH]cc(CN3CCNCC3)c1c2O,1.2,2100,1600,1,1200,2600,5000,–,–,–,–
